PAFAH1B3 inh: inhibitors of human PAFAH1B3; inhibition, % at 3.39 µM; Q15102; 0.28% of 340,000 active; recombinant PAFAH1B3, FP-rhodamine probe, fluorescence polarization;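 active means inhibition above the screen-wide average of all tested compounds plus 3 SD, cut at about 25% in these data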;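 further: 0% = enzyme with DMSO only and 100% = wells lacking PAFAH1B3 protein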
Apaf-1 inh: inhibitors of human Apaf-1 apoptosome; O14727; reconstituted apoptosome caspase-3 activity, DEVD-Rh110 fluorescence; inhibition, % at 20 µM; 0.71% of 330,000 active; AID 489030; active means inhibition of at least 40% at 20 µM;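 further: plate controls were DMSO wells for no effect and DEVD-CHO caspase inhibitor wells for full effect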
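System – cell-free apoptosome with Apaf-1, procaspase-3 and caspase-9 · Buffer or medium – pH 7.5 Hepes buffer with CHAPS, BSA, DTT · Also added – cytochrome c with DEVD-Rh110 · Times – 30 min compound preincubation, 50 min activation, room temperature · Technique – Rh110 fluorescence intensity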
PAFAH2 FP inh: inhibitors of human PAFAH2 | Q99487 | 0.99% of 340,000 active | recombinant PAFAH2, FP-rhodamine activity probe, fluorescence polarization | inhibition, % at 3.39 µM;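 active means inhibition above the mean over all tested compounds plus 3 SD, cut at about 30% in these data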;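 further: inhibitors block probe labeling of enzyme so polarization drops; 0% = enzyme with DMSO and 100% = wells lacking PAFAH2 protein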
PAFAH1B2 FP inh: PAFAH1B2 (human) inhibition | P68402 | recombinant PAFAH1B2, FP-rhodamine activity probe, fluorescence polarization | inhibition, % at 3.39 µM | 1.2% of 340,000 active;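 active means inhibition above the mean of all tested compounds plus 3 SD, cut at about 24% in these data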;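 further: 0% = enzyme with DMSO and 100% = wells lacking PAFAH1B2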
Target sequence (P68402 whole entry, looked up): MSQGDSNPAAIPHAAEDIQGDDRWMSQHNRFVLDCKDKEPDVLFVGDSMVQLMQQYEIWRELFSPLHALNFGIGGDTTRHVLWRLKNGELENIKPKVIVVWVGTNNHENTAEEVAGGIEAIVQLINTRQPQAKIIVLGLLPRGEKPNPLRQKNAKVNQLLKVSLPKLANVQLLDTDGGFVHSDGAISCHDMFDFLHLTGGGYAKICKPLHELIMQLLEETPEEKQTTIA
TDP2 absorb: TDP2 (human) inhibition, absorbance primary screen; recombinant TDP2, T5PNP hydrolysis, p-nitrophenol absorbance 415 nm; inhibition, % at 12.8 µM; 0.34% of 370,000 active; O95551; AID 720702;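 active means inhibition above the mean of all tested compounds plus 3 SD, set per campaign, cut at about 25% in these data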;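 further: 0% = DMSO with enzyme and 100% = buffer with substrate but no TDP2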
Target sequence (O95551 whole entry, looked up): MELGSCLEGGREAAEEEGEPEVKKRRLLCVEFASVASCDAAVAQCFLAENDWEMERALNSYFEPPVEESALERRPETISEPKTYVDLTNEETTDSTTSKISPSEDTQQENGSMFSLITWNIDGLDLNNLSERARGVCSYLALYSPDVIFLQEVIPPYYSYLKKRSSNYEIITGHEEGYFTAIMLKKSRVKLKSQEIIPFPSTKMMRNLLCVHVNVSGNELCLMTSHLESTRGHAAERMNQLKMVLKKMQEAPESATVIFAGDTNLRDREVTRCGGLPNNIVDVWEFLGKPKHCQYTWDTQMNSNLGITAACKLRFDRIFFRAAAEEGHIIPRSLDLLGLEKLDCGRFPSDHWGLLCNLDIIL
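test system = human TDP2 enzyme | input = TDP2 enzyme at 120 nM final | medium = 50 mM Tris-HCl pH 7.5 with Mg2+, KCl, DTT, BSA | also added = T5PNP substrate, 5 mM | times = 2 h at 37 °C | technique = epi absorbance | benchmarks = high control without enzyme, low control DMSO plus TDP2 | replication = each compound tested once, singlicate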
TDP2 inh conf: human TDP2 inhibition, confirmation | shares compounds with TDP2 absorb | recombinant human TDP2, absorbance read-out | inhibition, % at 12.8 µM | 22% of 1,100 active | AID 743263; in the data active means inhibition above about 25%;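 further: 0% = vehicle with enzyme and 100% = no enzyme buffer only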
An asterisk follows results filed as active; x = no result shown. The list is not random: actives were taken first. Their share in the collection is about 2.3%.

SMILES	PAFAH1B3 inh	Apaf-1 inh	PAFAH2 FP inh	PAFAH1B2 FP inh	TDP2 absorb	TDP2 inh conf
N#CC1C(=O)Nc2cccnc21 (stereo unspecified)	x	x	x	x	66*	3
O=C(CSc1nnc(-c2ccncc2)n1CC1CCCO1)NCc1ccccc1 (stereo unspecified)	-3	-2	-2	-2	2	x
NC1=[N+](Cc2ccccc2)C[C@H]2C(=C3CCCC[C@H]3n3c(=O)n(-c4ccccc4)c(=O)n32)N1	x	x	x	x	-2	x
CCCN1CCN(C(=O)c2ccc(F)c(S(=O)(=O)N3CCOCC3)c2)CC1	-4	-7	-1	9	39*	3
Nc1nonc1C(=O)N/N=C/c1ccc(Br)o1	5	-6	-1	7	-2	x
O=C(c1ccc2c(c1)OCO2)[C@@H]1[C@@H]2C(=O)N(C3CCCCC3)C(=O)[C@@H]2C2c3ccccc3C=CN21 (stereo partly specified)	4	x	10	-1	7	x
COc1cc2[nH]c(Cl)c([N+](=O)[O-])c2cc1OC	-1	-10	4	6	40*	3
COc1cc(CN2CC(C)OC(C)C2)cc(OC)c1 (stereo unspecified)	-1	-20	0	5	24*	4
COc1ccccc1N1CCN(CCCCOc2c(OC)cccc2OC)CC1	0	2	3	2	27*	-5
COc1ccc(/C=N/Nc2nnc(C)n2N)cc1OC	-1	-16	-6	1	54*	-3
Cc1ccc(C)c(NC(=O)COC(=O)c2ccc(S(=O)(=O)N3CCCCC3)cc2)c1	5	4	2	1	1	x
COc1cccc(/C=C2\CC3(OC(=O)c4ccccc4)CCCN2C3)c1 (stereo unspecified)	x	x	x	x	3	x
CSc1ccc(S(=O)(=O)NCc2ccccc2Cl)cc1	6	6	3	5	3	x
CCN1CCN(Cc2ccc(NC(=O)c3cc(NC(=O)c4cc(C)on4)cc(OC)c3)cc2C(F)(F)F)CC1	-2	33	1	-6	1	x
O=C(O)COc1ccccc1/C=C1\C(=O)Nc2ccc(Br)cc21	4	5	-4	12	29*	14
CC(C)C[C@H]1COc2cc(Br)ccc2S(=O)(=O)N1Cc1cn(Cc2ccc(C(F)(F)F)cc2)nn1	x	x	x	x	5	x
COc1ccccc1OCCn1cc(/C=C(\C#N)C(=O)NCc2ccco2)c2ccccc21	-6	13	-1	-3	103*	0
COc1cc(-c2nnc(SCC(=O)NN=Cc3c[nH]c4ccccc34)n2-c2ccccc2)cc(OC)c1OC	x	x	x	x	-3	x
O=C(c1nc2ccccn2c1CNCCCn1cccn1)N1CCCC1	1	-1	2	-5	28*	-8
C#CCOCCOCCOCCNc1nc(N2CCN(C(=O)Cn3cc(CC(C)O)nn3)CC2)nc(N2CCN(C(=O)[C@H](CCCCN)n3cc(CCC(=O)O)nn3)CC2)n1 (stereo partly specified)	6	5	-4	1	-3	x
Cc1ccc(C)c(S(=O)(=O)Nc2ccc(O)c3ccccc23)c1	-1	17	11	5	42*	15
Cc1cc2c(=Cc3ccc(N(C)C)cc3)c3ccccc3n2[n+]1C	-7	x	-17	-14	6	x
COc1cc(O)c(C(CC(=O)N2CC(C)OC(C)C2)c2ccc3c(c2)OCO3)c(OC)c1 (stereo unspecified)	x	x	x	x	4	x
O=C(CSc1nnc(-c2ccccc2)n1-c1ccc(Cl)cc1)Nc1ccc(OCc2ccccc2)cc1	x	x	x	x	-1	x
COc1cccc(/C=C2\SC(=S)N(CC(=O)N(C)C3CCS(=O)(=O)C3)C2=O)c1 (stereo unspecified)	-1	-2	-6	-1	30*	-3
SMILES	PAFAH1B3 inh	Apaf-1 inh	PAFAH2 FP inh	PAFAH1B2 FP inh	TDP2 absorb	TDP2 inh conf
O=C(Nc1ccc(NC(=O)c2ccco2)cc1)c1ccco1	8	-5	-3	1	28*	9
COc1ccc(Cl)cc1C(=O)Nc1ccc(NC(C)=O)cc1	8	-1	5	-5	-8	x
Cc1nn(CCO)c(N)c1C1(O)C(=O)Nc2c(Cl)cc(Cl)cc21 (stereo unspecified)	2	2	8	4	28*	1
COP(=O)(O)CCOCCC(CC(C)C)NC(=O)OCc1ccccc1 (stereo unspecified)	x	x	x	x	-6	x
Cc1ccc(/C([O-])=C(/C(=S)NCc2ccccc2)[n+]2cccc(CO)c2)cc1[N+](=O)[O-]	11	x	2	1	26*	1
O=C(NCCCO)c1ccc2nc(-c3ccco3)c(-c3ccco3)nc2c1	29*	x	33*	18	40*	31*
CCc1cc(SC#N)cc(C)c1N	8	6	3	0	32*	5
NS(=O)(=O)c1ccc(NC(=O)COC(=O)C2CCCCC2)cc1	8	-2	-1	2	9	x
CCOc1ccc2c(c1)C(C)=CC(C)(C)N2	1	6	3	5	26*	-2
CCOC(=O)CSC1=NC(=O)/C(=C/c2ccc(Br)cc2)S1	-2	3	-6	1	25*	4
CC1=NN(c2ccccc2)C(=O)C1C(=O)C(=O)Nc1ccc(F)cc1 (stereo unspecified)	4	15	3	3	32*	7
COC(=O)c1cccc(C(=O)N2CCCC(C(=O)c3cccc(OC(C)C)c3)C2)c1 (stereo unspecified)	6	13	7	8	28*	7
CC(=O)C1=CCN(C)CC1	x	x	x	x	2	x
CC(C)c1ccc(NC(=O)NCc2ccccn2)cc1	-5	10	5	1	52*	3
CCc1nnc(N/N=C/c2ccc(N3CCC(C)CC3)c([N+](=O)[O-])c2)n1N	7	8	1	6	68*	12
Cc1cc(-c2ccccc2)nc2oc(C(=O)NN)c(N)c12	11	29	7	2	30*	6
CCNc1nc(NCC)n2c(SCC(=O)Nc3cc(Cl)ccc3OC)nnc2n1	8	3	2	4	25*	-7
COC(=O)[C@]12C[C@H](CC(=O)NCCc3ccccc3OC)C(=O)N(CCC3=CCCCC3)C1=C[C@H](C(C)C)O[C@@H]2C1CC1	x	x	x	x	-2	x
CC(C1=CCCCC1)c1cnn(C)c1 (stereo unspecified)	x	x	x	x	-9	x
CCC(=O)N1CCc2cc(Br)c(S(=O)(=O)NCc3ccccc3OC)cc21	x	x	x	x	-1	x

Bioassay records deposited in PubChem by several laboratories.
